# IMP-1 inh: IMP-1 metallo-beta-lactamase inhibitors, primary screen, biochemical, epi-absorbance readout, Pseudomonas aeruginosa enzyme. purified IMP-1, nitrocefin hydrolysis, epi-absorbance fluorescence. inhibition, % at 5.6 µM. hit rate 0.45% among 290,000. AID 1556, 2009;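 active = inhibition above the mean plus 3 SD of all compounds in the same screening run, cut at about 4.5% in these data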;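 note: 0% = IMP-1 with DMSO and 100% = DMSO wells lacking enzyme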
#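 assay system = purified recombinant IMP-1 metallo-beta-lactamase enzyme | schedule = 15 min preincubation plus 25 min reaction at 25 °C | signal = Epi-absorbance fluorescence, 480 nm excitation, 530 nm emission | read-out basis = percent inhibition from optical density relative to buffer-blank wells | controls = IMP-1 with DMSO as 0%, enzyme-free DMSO as 100%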
# MsrA inh: bovine MsrA enzyme inhibitors, primary screen, biochemical, absorbance, HTS. Methionine sulfoxide reductase A (Bos taurus). purified bovine MsrA, absorbance read-out. inhibition, % at 15.5 µM. hit rate 0.75% among 360,000. AID 651718, 2012; in the data active = inhibition above about 4.5%;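 note: 0% = vehicle wells with enzyme and 100% = reference inhibitor wells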
# bovine MsrA act: bovine MsrA enzyme activators, primary screen, biochemical, absorbance, HTS; purified bovine MsrA, absorbance read-out; Methionine sulfoxide reductase A (Bos taurus); activation, % at 10.6 µM; AID 602163, 2012; hit rate 0.3% among 360,000; in the data active = activation above about 7.5%;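 note: 0% = vehicle and 100% = reference activator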
# VIM-2 inhibitor: VIM-2 metallo-beta-lactamase inhibitors, primary screen, biochemical, epi-absorbance readout, Pseudomonas aeruginosa enzyme | purified VIM-2, nitrocefin hydrolysis, epi-absorbance fluorescence | inhibition, % at 5.6 µM | hit rate 0.89% among 290,000 | AID 1527, 2009;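 active = inhibition above the mean of all tested compounds plus 3 SD, cutoff set per screening run, cut at about 7.5% in these data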;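 note: red hydrolysis product quenches plate fluorescence so inhibitors raise well fluorescence; 0% = enzyme with DMSO and 100% = DMSO without enzyme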
# PKA-R2B activ: activators of PKA-R2B holoenzyme, primary screen, biochemical, fluorescence polarization, Cy5-IP20, human; hit rate 0.079% among 340,000; AID 504700, 2011; activation, % at 11.4 µM; cAMP-dependent protein kinase catalytic subunit beta (Homo sapiens) + cAMP-dependent …; PKA-R2B holoenzyme dissociation; R2B truncated from residue 108, S112A mutant; 0% DMSO only, 100% 113 µM cGMP;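 active = activation above a cutoff set at the mean over all compounds plus 3 SD, cut at about 18% in these data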;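 note: higher means more holoenzyme dissociation and a rise in polarization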
# Target sequence (P31323 whole entry, looked up, other chains not shown, the tested form may be a part): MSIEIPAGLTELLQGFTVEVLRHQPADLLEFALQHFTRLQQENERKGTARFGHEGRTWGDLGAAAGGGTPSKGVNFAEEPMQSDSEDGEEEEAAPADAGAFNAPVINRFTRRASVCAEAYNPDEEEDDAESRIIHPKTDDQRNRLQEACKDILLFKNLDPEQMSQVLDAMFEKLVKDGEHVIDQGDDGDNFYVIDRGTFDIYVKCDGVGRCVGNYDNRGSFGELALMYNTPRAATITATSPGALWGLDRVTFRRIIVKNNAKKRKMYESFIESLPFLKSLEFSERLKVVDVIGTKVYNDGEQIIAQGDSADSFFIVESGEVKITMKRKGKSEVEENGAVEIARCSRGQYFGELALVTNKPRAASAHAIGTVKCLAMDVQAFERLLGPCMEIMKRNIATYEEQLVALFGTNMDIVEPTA
# PKA-R1A activ: activators of PKA-R1A holoenzyme, primary screen, biochemical, fluorescence polarization, Cy5-IP20, bovine R1A, mouse PKAc; PKA-R1A dissociation; scaled: DMSO 0%, 113 µM cGMP 100%; hit rate 0.083% among 340,000; activation, % at 11.4 µM;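 active = percent activation above the mean of all tested compounds plus 3 SD, cut at about 19% in these data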;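 note: higher means more PKAc released from R1A so a rise in polarization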
# Numbers without * were called inactive; nt = no result shown; ! = repeats disagree. Only some compounds are listed: those with a hit (about 2.1% of all), similar ones and a draw of the others.
SMILES,IMP-1 inh,MsrA inh,bovine MsrA act,VIM-2 inhibitor,PKA-R2B activ,PKA-R1A activ
Nc1cc(N)nc(SCCN2CCCCC2)n1,0,1,-10,0,-3,0
Cc1c(C=O)c2cc(OCc3ccccc3)ccc2n1C,-2,1,-4,-2,0,6
COC(=O)CCC(=O)Nc1ccc(S(=O)(=O)Nc2nc(C)cc(C)n2)cc1,4.8*,0,-2,0,8,-2
COc1ccc(C(=O)Nc2nc(C)c(C(=O)N(C)C)s2)cc1OC,-2,2,1,-3,-1,-6
COc1cc(/C=C/C(=O)OCC(=O)Nc2ccc(S(=O)(=O)N3CCCC3)cc2)ccc1O,-2,1,-10,0,2,-3
O=C(COc1cc2oc(=O)cc(-c3ccccc3)c2cc1Cl)NCC1CCC(C(=O)O)CC1 (stereo unspecified),-3,4,-6,-2,6,1
N#CCCN(C(=O)COC(=O)c1ccc(S(=O)(=O)N2CCCC2)cc1)c1cccc(Cl)c1,nt,0,-3,nt,15,8
COc1cc(/C=C/C(=O)OC(C)C(=O)Nc2c(C)n(C)n(-c3ccccc3)c2=O)ccc1OCC#N (stereo unspecified),-2,4.6*,-9,-2,1,5
Cc1nc(Sc2ccccc2)c(C#N)c(C)c1[N+](=O)[O-],-3,0,-3,8.6*,-7,6
CCCc1cc(=O)n2[nH]c(NCc3ccc(OC)c(OC)c3)nc2n1,-3,0,-4,-2,-9,-4
COc1ccc(-c2c(C(=O)O)c(C(=O)O)c3n2CCC3)cc1,-1,-2,-4,11*,-4,-8
COCCCNC(=O)c1ccc2sc(C3=C[C@@H](O)[C@@H](O)[C@@H](CO)O3)nc2c1,nt,1,4,nt,nt,nt
C[N+](C)(C)c1ccc(/C=N/Nc2nc(Cl)c(C#N)c(Cl)c2Cl)cc1,1,2,-3,10*,-5,-12
COc1ccc(-c2nnc3ccc(SC)nn23)cc1,-4,0,0,8.2*,-4,10
C=CCn1c2ccccc2c2nnc(SCC(=O)OC)nc21,nt,1,1,nt,-8,8
CCc1cc2c(=O)n(Cc3ccco3)c(SCC(=O)N3CCCc4ccccc43)nc2s1,6.0*,1,-1,3,-9,-7
OCCNc1ncnc2c1ncn2[C@H]1CN(Cc2ccncc2)C[C@@H](CO)O1,nt,-1,1,nt,nt,nt
CN1CCN(C(=O)CCCN2C(=O)/C(=C/c3cccc(Br)c3)SC2=S)CC1,2,1,-5,12*,8,-6
COc1cc(Nc2ccc(C)cc2)c([N+](=O)[O-])nc1[N+](=O)[O-],-1,2,-1,1,4,4
COc1ccc(-c2cc(=O)c3c(OC)c(OC)c(OC)c(OC)c3o2)cc1OC,-1,2,-10,10*!,0,2
Cc1cccn2c(=O)c3cc(C(=O)NCc4ccco4)c(=N)n(CCc4ccccc4)c3nc12,-1,1,-4,1,-2,-7
C=CCn1c(O)c(N=O)c2cc(C)ccc21,-2,-1,-3,-1,1,4
Cc1[nH]c2ccccc2c1Cc1nnc(SCC(N)=O)o1,9.6*,2,1,0,-3,-9
COc1cc(NC(=O)Nc2nnc([C@@H]3C[C@H](O)[C@@H](CO)O3)s2)cc(OC)c1OC,nt,1,-2,nt,nt,nt
O=C(NCCCN1CCN(c2cccc(Cl)c2)CC1)C1CCC(=O)N1Cc1ccccc1Cl (stereo unspecified),6.5*,-1,2,1,-2,-14
SMILES,IMP-1 inh,MsrA inh,bovine MsrA act,VIM-2 inhibitor,PKA-R2B activ,PKA-R1A activ
COc1ccc(Nc2cc(C)nc3nc(C)nn23)c(OC)c1,-3,1,-13,12*,-9,-8
CCOc1ccccc1-c1c2cc(O)c(=O)cc-2oc2cc(O)c(O)cc12,6.8*,nt,-10,1,-1,-9
O=S(=O)(c1ccc(-c2ccon2)s1)N1CCN(c2ccccn2)CC1,79*,-1,-1,-2,9,7
O=C(c1ccco1)N1N=C(c2cccs2)CC1c1ccccc1O (stereo unspecified),0,5.9*,-5,6,-12,-5
CCN1CCN(c2nc3ccccc3n3cnnc23)CC1,-1,2,-4,1,-12,8
CC1(C)NC(=O)N(CC(=O)OCC(=O)Nc2c(Br)cc([N+](=O)[O-])cc2Br)C1=O,nt,0,-1,nt,1,-2
CCCCNc1ccc2c(c1)OC[C@H](C)NS2(=O)=O,nt,0,nt,nt,nt,nt
O=C1NC(=S)S/C1=C\c1ccc(SCc2ccco2)o1,9.7*,nt,-11,4,-2,2
CCOC(=O)/C(=C/C=C1\Sc2cc(OCC)c(OCC)cc2N1CC)C(C)=O,6.2*,2,-3,7,-12,-3
N#CC1=C(N)OC2=C(CC/C2=C\c2ccccc2)C1c1ccccc1 (stereo unspecified),5.2*,1,-1,-2,-20,-7
CC(C)C(=O)Nc1cccc(-c2nc3ncccc3o2)c1,-2,2,-3,1,-8,-2
CCCn1c(=N)c(S(=O)(=O)c2ccc(F)cc2)cc2c(=O)n3ccccc3nc21,-4,0,-4,8.9*,-5,-8
O=C(O)c1ccc(-c2ccco2)n1Cc1ccccc1,8.8*,1,0,2,-9,-5
CCOc1ccccc1C(=O)N/N=C/c1coc2ccc(C)cc2c1=O,10*,1,-3,-3,-10,0
NS(=O)(=O)c1cccc(NC(=O)c2ccc(NS(=O)(=O)c3cccc([N+](=O)[O-])c3)cc2)c1,nt,1,-10,nt,-8,-1
COc1ccc(CNC(=O)c2cn(Cc3ccc(S(=O)(=O)N(C)C)cc3)c(=O)s2)cc1,nt,1,-8,nt,nt,nt
CN(/N=C/c1ccncc1)C1=NCCN1,-4,-2,-1,-3,-12,-1
CCOC(=O)C1=C(COC(=O)c2ccc([N+](=O)[O-])s2)NC(=O)NC1C (stereo unspecified),nt,3,19*,nt,5,8
Cc1ccc(NC(=O)C2CC(=O)n3c(nc4ccccc43)N2)cc1Cl (stereo unspecified),-1,0,-3,0,4,3

# Source: PubChem BioAssay (The Scripps Research Institute Molecular Screening Center)
